Reference: ChEMBL document CHEMBL2375304, “Synthesis and anticancer activity of novel 2-pyridyl hexahyrocyclooctathieno[2,3-d]pyrimidine derivatives” (2013)

Tests used:
Format in all cases: functional
LOX IMVI = assay: Growth inhibition of human LOXIMVI cells at 10^-5 M after 48 hrs by Sulforhodamine B assay relative to control; settings: read-out: GI
Method in brief: (§1)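 Single-dose screen at 10⁻⁵ M. Cells are preincubated 24 h at 37 °C in 5% CO2, then exposed to the compound, diluted from a DMSO stock into medium with gentamicin, for 48 h. Adherent cells are fixed with cold TCA (final 10%) and suspension cells with TCA (final 16%). Cells are stained with 0.4% SRB in 1% acetic acid and bound dye is read at 515 nm. Percent growth inhibition is taken against control wells and time-zero plates.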

U-251 = assay: Growth inhibition of human U251 cells at 10^-5 M after 48 hrs by Sulforhodamine B assay relative to control; settings: U-251, 48 h, read-out: GI
Method in brief: (§2)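 Single-dose stage: compound tested at 10⁻⁵ M in the 49-cell-line panel. Cells grew 24 h at 37 °C, 5% CO₂ before drug addition. Drug stock was in DMSO at 400-fold, diluted in medium with gentamicin. After 48 h exposure, adherent cells were fixed with cold TCA (10% final) and stained with 0.4% SRB in 1% acetic acid. Dye was solubilized in 10 mM Tris, read at 515 nm. Growth percentage was taken relative to untreated control and time-zero plates.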

SF-268 = assay: Growth inhibition of human SF268 cells at 10^-5 M after 48 hrs by Sulforhodamine B assay relative to control; settings: SF-268, 48 h, read-out: GI
Method in brief: (§3)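 Single-dose primary screen at 10⁻⁵ M across 49 lines. Cells were plated 24 h beforehand, with a TCA-fixed time-zero plate, then exposed 48 h at 37 °C, 5% CO2. Cells were fixed with cold TCA, stained with SRB and read at 515 nm. Percent growth was calculated against time-zero and untreated-control absorbances.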

NCI-H322M [1] = assay: Growth inhibition of human NCI-H322M cells at 10^-5 M after 48 hrs by Sulforhodamine B assay relative to control; settings: read-out: GI; method in brief: as §3
HOP-62 = assay: Growth inhibition of human HOP62 cells at 10^-5 M after 48 hrs by Sulforhodamine B assay relative to control; settings: HOP-62, 48 h, read-out: GI; method in brief: as §1
Hs-578T [2] = assay: Growth inhibition of human Hs578T cells at 10^-5 M after 48 hrs by Sulforhodamine B assay relative to control; settings: read-out: GI; method in brief: as §1
MDA-MB-231 [3] = assay: Growth inhibition of human MDA-MB-231 cells at 10^-5 M after 48 hrs by Sulforhodamine B assay relative to control; settings: MDA-MB-231, 48 h, read-out: GI; method in brief: as §1
PC-3 = assay: Growth inhibition of human PC3 cells at 10^-5 M after 48 hrs by Sulforhodamine B assay relative to control; settings: PC-3, 48 h, read-out: GI; method in brief: as §3
ACHN = assay: Growth inhibition of human ACHN cells at 10^-5 M after 48 hrs by Sulforhodamine B assay relative to control; settings: read-out: GI; method in brief: as §1
A498 = assay: Growth inhibition of human A498 cells at 10^-5 M after 48 hrs by Sulforhodamine B assay relative to control; settings: A498, 48 h, read-out: GI; method in brief: as §1
[4] = Growth inhibition of human NCI-ADR-RES cells at 10^-5 M after 48 hrs by Sulforhodamine B assay relative to control; settings: read-out: GI; method in brief: as §3
OVCAR-8 [5] = assay: Growth inhibition of human OVCAR8 cells at 10^-5 M after 48 hrs by Sulforhodamine B assay relative to control; settings: OVCAR-8, 48 h, read-out: GI; method in brief: as §3
UACC-62 = assay: Growth inhibition of human UACC62 cells at 10^-5 M after 48 hrs by Sulforhodamine B assay relative to control; settings: UACC-62, 48 h, read-out: GI; method in brief: as §2
Hs-578T [6] = assay: Growth inhibition of human Hs578T cells after 48 hrs by Sulforhodamine B assay
Method in brief: (§4)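 Five-concentration SRB assay using 10-fold or ½-log serial dilutions from a DMSO stock. Exposure is 48 h at 37 °C in 5% CO2 after 24 h preincubation. TCA fixation is followed by SRB staining and a reading at 515 nm. Percentage growth is computed from time-zero, control and treated absorbances. GI50 is the concentration where [(Ti−Tz)/(C−Tz)]×100 = 50, read from the plot against log concentration.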

MDA-MB-231 [7] = assay: Growth inhibition of human MDA-MB-231 cells after 48 hrs by Sulforhodamine B assay; settings: MDA-MB-231, 48 h; method in brief: as §4
UO-31 = assay: Growth inhibition of human UO31 cells after 48 hrs by Sulforhodamine B assay; settings: UO-31, 48 h
Method in brief: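 Five-concentration stage in the […]-cell-line panel, using 10-fold or ½-log serial dilutions made from a DMSO stock (400-fold). Cells were preincubated 24 h at 37 °C, then drug-exposed 48 h. A time-zero plate was fixed with TCA at dosing, adherent cells were fixed with cold TCA (10% final), and protein was stained with SRB, absorbance 515 nm. GI50 was where [(Ti−Tz)/(C−Tz)]×100 = 50, from the percent growth vs log concentration plot, expressed as log10 GI50.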

SN12C = assay: Growth inhibition of human SN12C cells after 48 hrs by Sulforhodamine B assay
Method in brief: (§5)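 Cells were preincubated 24 h at 37 °C, 5% CO2, and a time-zero plate was TCA-fixed. Five concentrations were made by serial dilution from a DMSO stock (400-fold the top concentration) and incubated 48 h. Adherent cells were fixed with 10% final TCA and suspension cells with 16%. Plates were stained with 0.4% SRB and read at 515 nm. GI50 is the concentration giving 50% reduction in net protein increase versus control.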

OVCAR-8 [8] = assay: Growth inhibition of human OVCAR8 cells after 48 hrs by Sulforhodamine B assay; settings: OVCAR-8, 48 h; method in brief: as §5
OVCAR-5 = assay: Growth inhibition of human OVCAR5 cells after 48 hrs by Sulforhodamine B assay; settings: OVCAR-5, 48 h; method in brief: as §5
SK-MEL-5 = assay: Growth inhibition of human SK-MEL-5 cells after 48 hrs by Sulforhodamine B assay; settings: SK-MEL-5, 48 h; method in brief: as §5
SK-MEL-28 = assay: Growth inhibition of human SK-MEL-28 cells after 48 hrs by Sulforhodamine B assay; settings: SK-MEL-28, 48 h; method in brief: as §5
SK-MEL-2 = assay: Growth inhibition of human SK-MEL-2 cells after 48 hrs by Sulforhodamine B assay; settings: SK-MEL-2, 48 h; method in brief: as §5
SF-539 = assay: Growth inhibition of human SF539 cells after 48 hrs by Sulforhodamine B assay; settings: SF-539, 48 h; method in brief: as §5
NCI-H460 = assay: Growth inhibition of human NCI-H460 cells after 48 hrs by Sulforhodamine B assay; settings: NCI-H460, 48 h; method in brief: as §5
NCI-H522 = assay: Growth inhibition of human NCI-H522 cells after 48 hrs by Sulforhodamine B assay; settings: NCI-H522, 48 h; method in brief: as §5
NCI-H322M [9] = assay: Growth inhibition of human NCI-H322M cells after 48 hrs by Sulforhodamine B assay; method in brief: as §5
NCI-H226 = assay: Growth inhibition of human NCI-H226 cells after 48 hrs by Sulforhodamine B assay; settings: NCI-H226, 48 h; method in brief: as §5
CCRF-CEM = assay: Growth inhibition of human CCRF-CEM cells at 10^-5 M after 48 hrs by Sulforhodamine B assay relative to control; settings: read-out: GI; method in brief: as §1

`COc1ccc(N2CCN(c3nc(-c4ccncc4)nc4sc5c(c34)CCCCCC5)CC2)cc1` gave an inhibition of growth at 10 µM (LOX IMVI) of 8.33%, an inhibition of growth at 10 µM (U-251) of 15.8% and an inhibition of growth at 10 µM (SF-268) of 2.5%. The inhibition of growth at 10 µM (NCI-H322M [1]) was -7.78%, the inhibition of growth at 10 µM (HOP-62) was 0.29% and the inhibition of growth at 10 µM (Hs-578T [2]) was -5.59%. For the same molecule, the inhibition of growth at 10 µM (MDA-MB-231 [3]) was 12.1%, the inhibition of growth at 10 µM (PC-3) was 44.5% and the inhibition of growth at 10 µM (ACHN) was 19.9%. It also gave an inhibition of growth at 10 µM (A498) of 6.97%, an inhibition of growth at 10 µM [4] of 9.28% and an inhibition of growth at 10 µM (OVCAR-8 [5]) of 5.9%. For the same molecule, the inhibition of growth at 10 µM (UACC-62) was 36.9%.
`COc1ccc(N2CCN(c3nc(-c4ccccn4)nc4sc5c(c34)CCCCCC5)CC2)cc1` showed a GI50 (Hs-578T [6]) of 57.5 µM, a GI50 (MDA-MB-231 [7]) of 50.1 µM and a GI50 (UO-31) of 3.31 µM. For the same molecule, the GI50 (SN12C) was 6.03 µM, the GI50 (OVCAR-8 [8]) was 5.25 µM and the GI50 (OVCAR-5) was 51.3 µM. The GI50 (SK-MEL-5) was 2.82 µM, the GI50 (SK-MEL-28) was > 100 µM and the GI50 (SK-MEL-2) was 18.2 µM. For the same molecule, the GI50 (SF-539) was 67.6 µM, the GI50 (NCI-H460) was 4.68 µM and the GI50 (NCI-H522) was 18.6 µM. The GI50 (NCI-H322M [9]) was 5.5 µM and the GI50 (NCI-H226) was 6.46 µM.
`c1ccc(N2CCN(c3nc(-c4ccncc4)nc4sc5c(c34)CCCCCC5)CC2)cc1` showed an inhibition of growth at 10 µM (LOX IMVI) of 0%, an inhibition of growth at 10 µM (U-251) of 0.24% and an inhibition of growth at 10 µM (SF-268) of -1.33%. It also gave an inhibition of growth at 10 µM (NCI-H322M [1]) of -2.96%, an inhibition of growth at 10 µM (HOP-62) of -5.44% and an inhibition of growth at 10 µM (Hs-578T [2]) of -12.9%. It also gave an inhibition of growth at 10 µM (MDA-MB-231 [3]) of 2.4%, an inhibition of growth at 10 µM (PC-3) of 5.9% and an inhibition of growth at 10 µM (ACHN) of 7.05%. The inhibition of growth at 10 µM (A498) was 4.79%, the inhibition of growth at 10 µM [4] was 5.34% and the inhibition of growth at 10 µM (OVCAR-8 [5]) was 8.55%. For the same molecule, the inhibition of growth at 10 µM (UACC-62) was 5.59%.
Molecule `c1ccc(N2CCN(c3nc(-c4ccccn4)nc4sc5c(c34)CCCCCC5)CC2)cc1` has an inhibition of growth at 10 µM (LOX IMVI) of 42.2%, an inhibition of growth at 10 µM (U-251) of 37.1% and an inhibition of growth at 10 µM (SF-268) of 20.4%. The inhibition of growth at 10 µM (NCI-H322M [1]) was 17.7%, the inhibition of growth at 10 µM (HOP-62) was 36.2% and the inhibition of growth at 10 µM (CCRF-CEM) was 31%. For the same molecule, the inhibition of growth at 10 µM (Hs-578T [2]) was 6.17%, the inhibition of growth at 10 µM (MDA-MB-231 [3]) was 22.4% and the inhibition of growth at 10 µM (PC-3) was 54%. It also gave an inhibition of growth at 10 µM (ACHN) of 56.1%, an inhibition of growth at 10 µM (A498) of 38.4% and an inhibition of growth at 10 µM [4] of 57.5%. It also gave an inhibition of growth at 10 µM (OVCAR-8 [5]) of 44.5% and an inhibition of growth at 10 µM (UACC-62) of 41.2%.
In the case of `CN1CCN(c2nc(-c3ccncc3)nc3sc4c(c23)CCCCCC4)CC1`, the GI50 (Hs-578T [6]) was 2.29 µM, the GI50 (MDA-MB-231 [7]) was 4.27 µM and the GI50 (UO-31) was 1.58 µM. For the same molecule, the GI50 (SN12C) was 5.62 µM, the GI50 (OVCAR-8 [8]) was 12.3 µM and the GI50 (OVCAR-5) was 10.7 µM. The GI50 (SK-MEL-5) was 7.94 µM, the GI50 (SK-MEL-28) was 12.6 µM and the GI50 (SK-MEL-2) was 14.5 µM. It also gave a GI50 (SF-539) of 8.32 µM, a GI50 (NCI-H460) of 13.5 µM and a GI50 (NCI-H522) of 12 µM. It also gave a GI50 (NCI-H322M [9]) of 13.2 µM and a GI50 (NCI-H226) of 10.5 µM.
`c1cc(-c2nc(N3CCOCC3)c3c4c(sc3n2)CCCCCC4)ccn1` showed an inhibition of growth at 10 µM (LOX IMVI) of 11.6%, an inhibition of growth at 10 µM (U-251) of 21.9% and an inhibition of growth at 10 µM (SF-268) of 4.06%. The inhibition of growth at 10 µM (NCI-H322M [1]) was -14.3%, the inhibition of growth at 10 µM (HOP-62) was 1.14% and the inhibition of growth at 10 µM (CCRF-CEM) was 2.07%. It also gave an inhibition of growth at 10 µM (Hs-578T [2]) of -13.3%, an inhibition of growth at 10 µM (MDA-MB-231 [3]) of 28.1% and an inhibition of growth at 10 µM (PC-3) of 35.4%. The inhibition of growth at 10 µM (ACHN) was 17.1%, the inhibition of growth at 10 µM (A498) was 33.7% and the inhibition of growth at 10 µM [4] was 18.7%. For the same molecule, the inhibition of growth at 10 µM (OVCAR-8 [5]) was 15.3% and the inhibition of growth at 10 µM (UACC-62) was 15.5%.
